Here are results for 6 molecules from ChEMBL document CHEMBL3120107, “Cytotoxic cardiac glycosides and coumarins from Antiaris toxicaria” (2014).

In brackets after ≈: the same amount, converted by molar mass.

Experiment [1] relates to KB. The experiment can be described thus: Cytotoxicity against human KB cells assessed as growth inhibition after 72 hrs by SRB assay. Particulars: Homo sapiens, KB, 72 h; read-out: ED50 (the source's name). Format: functional. The method, boiled down: (§1)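 Sulforhodamine B assay run by NCI-validated procedure. Cells grown at 37 °C under humidified 5% CO2 in RPMI-1640 with 25 mM HEPES, […] (w/v) sodium bicarbonate, 10% (v/v) FBS and 100 μg/mL kanamycin. Compounds came from DMSO stocks, with final DMSO ≤ 1% (v/v). Continuous exposure for 72 h. ED50 (μg/mL, 50% cell-number reduction) interpolated from dose-response data. Triplicate tests. Doxorubicin served as positive control.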

Experiment [2] relates to PC-3. The experiment in a line: Cytotoxicity against human PC3 cells assessed as growth inhibition after 72 hrs by SRB assay. Particulars: Homo sapiens, PC-3, 72 h; read-out: ED50 (the source's name). The experiment is classed as functional. The method, boiled down:
as §1
For orientation: In SRB staining, fixed cells bind dye roughly in proportion to their protein.

The nature of experiment [3]: Cytotoxicity against human […] cells assessed as growth inhibition after 72 hrs by SRB assay. Particulars: Homo sapiens, HCT9, 72 h; read-out: ED50 (the source's name). Format: functional. The method, boiled down: as §1
A short description of experiment [4]: Cytotoxicity against human U87MG cells assessed as growth inhibition after 72 hrs by SRB assay. The experiment is classed as functional, U-87MG ATCC. To be noted: Homo sapiens, U-87 MG, 72 h; read-out: ED50 (the source's name). In a few lines: as §1
Experiment [5] has as its system 1A9. The experiment can be described thus: Cytotoxicity against human 1A9 cells assessed as growth inhibition after 72 hrs by SRB assay. Format: functional. Particulars: Homo sapiens, 1A9, 72 h; read-out: ED50 (the source's name). The method, boiled down: as §1
For experiment [6], the system named is SK-MEL-2. The experiment in a line: Cytotoxicity against human SK-MEL-2 cells assessed as growth inhibition after 72 hrs by SRB assay. Format: functional. Particulars: Homo sapiens, SK-MEL-2, 72 h; read-out: ED50 (the source's name). In a few lines:
as §1

Experiment [7] can be described thus: Cytotoxicity against human KBVIN cells assessed as growth inhibition after 72 hrs by SRB assay. The experiment is classed as functional. Particulars: Homo sapiens, KBVIN, 72 h; read-out: ED50 (the source's name). In a few lines: as §1
Experiment [8] deals with A549. The experiment can be described thus: Cytotoxicity against human A549 cells assessed as growth inhibition after 72 hrs by SRB assay. The experiment is classed as functional. To be noted: Homo sapiens, A549, 72 h; read-out: ED50 (the source's name). The method, boiled down:
as §1

In experiment [9] the test system is CAKI-1. The experiment can be described thus: Cytotoxicity against human CAKI-1 cells assessed as growth inhibition after 72 hrs by SRB assay. Format: functional. Particulars: Homo sapiens, CAKI-1, 72 h; read-out: ED50 (the source's name). The method, boiled down:
as §1

Experiment [10] has as its system MCF7. The experiment in a line: Cytotoxicity against human MCF7 cells assessed as growth inhibition after 72 hrs by SRB assay. Format: functional. Particulars: Homo sapiens, MCF7, 72 h; read-out: ED50 (the source's name). In a few lines: as §1

Consider `C[C@H]1O[C@@H](O[C@H]2CC[C@]3(C=O)[C@H]4CC[C@]5(C)[C@@H](C6=CC(=O)OC6)CC[C@]5(O)[C@@H]4CC[C@]3(O)C2)[C@H](O)[C@H](O)[C@H]1O` [DESGLUCOCHEIROTOXIN], for which the EC50 came to 0.044 µg/mL (≈ 0.0799 µM) in experiment [1]; 0.018 µg/mL (≈ 0.0327 µM) in [2]; 0.044 µg/mL (≈ 0.0799 µM) in experiment [3]; 0.054 µg/mL (≈ 0.0981 µM) in experiment [4]; 0.012 µg/mL (≈ 0.0218 µM) in experiment [5]; 0.015 µg/mL (≈ 0.0272 µM) in experiment [6]. Further, the EC50 was 0.018 µg/mL (≈ 0.0327 µM) in [7], 0.0092 µg/mL (≈ 0.0167 µM) in [8], 0.014 µg/mL (≈ 0.0254 µM) in [9] and 0.015 µg/mL (≈ 0.0272 µM) in experiment [10].

On to `C[C@H]1O[C@H](O[C@H]2CC[C@]3(C=O)[C@H]4CC[C@]5(C)[C@@H](C6=CC(=O)OC6)CC[C@]5(O)[C@@H]4CC[C@]3(O)C2)[C@H](O)[C@H](O[C@@H]2O[C@H](CO)[C@@H](O)[C@H](O)[C@H]2O)[C@@H]1O` [GLUCOSTROPHALLOSIDE], for which the EC50 came out at 0.12 µg/mL (≈ 0.168 µM) in experiment [1]; 0.084 µg/mL (≈ 0.118 µM) in [2]; 0.13 µg/mL (≈ 0.182 µM) in [3]; 0.15 µg/mL (≈ 0.21 µM) in experiment [4]; 0.057 µg/mL (≈ 0.08 µM) in experiment [5]; 0.12 µg/mL (≈ 0.168 µM) in [6]. The EC50 in [7] amounted to 0.083 µg/mL (≈ 0.116 µM); in experiment [8] it was 0.038 µg/mL (≈ 0.0533 µM); in experiment [9] it was 0.065 µg/mL (≈ 0.0912 µM); in [10], 0.096 µg/mL (≈ 0.135 µM).

On to `C[C@@H]1O[C@H](O[C@H]2CC[C@@]3(C=O)[C@H](CC[C@@H]4[C@@H]3CC[C@]3(C)[C@@H](C5=CC(=O)OC5)CC[C@]43O)C2)[C@H](O)[C@H](O)[C@H]1O` [MALAYOSIDE], for which the EC50 in experiment [1] came out at 0.3 µg/mL (≈ 0.561 µM); in experiment [2] it was 0.11 µg/mL (≈ 0.206 µM); in experiment [3], 0.18 µg/mL (≈ 0.337 µM); in experiment [4], 0.37 µg/mL (≈ 0.692 µM); in [5], 0.076 µg/mL (≈ 0.142 µM); in experiment [6] it was 0.62 µg/mL (≈ 1.16 µM). In addition, the EC50 in [7] was determined as 0.32 µg/mL (≈ 0.599 µM); in experiment [8], 0.08 µg/mL (≈ 0.15 µM); in experiment [9], 0.073 µg/mL (≈ 0.137 µM); in [10], 0.19 µg/mL (≈ 0.355 µM).

As for `C[C@@H]1O[C@H](O[C@H]2CC[C@]3(C)[C@H]4CC[C@]5(C)[C@@H](C6=CC(=O)OC6)CC[C@]5(O)[C@@H]4CC[C@]3(O)C2)[C@H](O)[C@H](O)[C@H]1O` [PERIPLORHAMNOSIDE], the EC50 was 0.054 µg/mL (≈ 0.101 µM) in [1]; 0.021 µg/mL (≈ 0.0391 µM) in [2]; 0.044 µg/mL (≈ 0.082 µM) in experiment [3]; 0.082 µg/mL (≈ 0.153 µM) in experiment [4]; 0.012 µg/mL (≈ 0.0224 µM) in experiment [5]; 0.017 µg/mL (≈ 0.0317 µM) in [6]. Further, the EC50 turned out to be 0.02 µg/mL (≈ 0.0373 µM) in experiment [7], 0.012 µg/mL (≈ 0.0224 µM) in experiment [8], 0.014 µg/mL (≈ 0.0261 µM) in [9] and 0.018 µg/mL (≈ 0.0335 µM) in experiment [10].

Turning to `C[C@]12CC[C@H]3[C@@H](CC[C@]4(O)C[C@@H](O)CC[C@]34C=O)[C@@]1(O)CC[C@@H]2C1=CC(=O)OC1` [STROPHANTHIDIN], the EC50 in experiment [1] was 0.61 µg/mL (≈ 1.51 µM); in [2], 0.17 µg/mL (≈ 0.42 µM); in [3], 0.51 µg/mL (≈ 1.26 µM); in experiment [4], 0.72 µg/mL (≈ 1.78 µM); in experiment [5], 0.15 µg/mL (≈ 0.371 µM); in [6], 0.13 µg/mL (≈ 0.321 µM). Also, the EC50 came to 0.69 µg/mL (≈ 1.71 µM) in [7], 0.11 µg/mL (≈ 0.272 µM) in experiment [8], 0.14 µg/mL (≈ 0.346 µM) in experiment [9] and 0.38 µg/mL (≈ 0.939 µM) in experiment [10].

With `C[C@]12CC[C@H]3[C@@H](CC[C@]4(O)C[C@@H](O)CC[C@]34CO)[C@@]1(O)CC[C@@H]2C1=CC(=O)OC1` [STROPHANTHIDOL], the EC50 in [1] worked out at 2.7 µg/mL (≈ 6.64 µM); in experiment [2], 0.81 µg/mL (≈ 1.99 µM); in [3], 6.4 µg/mL (≈ 15.7 µM); in experiment [4] it was 2.9 µg/mL (≈ 7.13 µM); in [5], 0.66 µg/mL (≈ 1.62 µM); in [6] it was 0.57 µg/mL (≈ 1.4 µM). For the same molecule, the EC50 in [7] was determined as 3 µg/mL (≈ 7.38 µM); in experiment [8], 0.14 µg/mL (≈ 0.344 µM); in [9], 0.67 µg/mL (≈ 1.65 µM); in [10] it was 0.69 µg/mL (≈ 1.7 µM).
